In PubChem BioAssay AID540281 (Sanford-Burnham Center for Chemical Genomics, 2011):
In all, about 2,500 compounds went through this assay and about 1,500 (60%) were called active.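 Rule for the calls: active = inhibition of at least 30% at 20 µM; inactive = the rest.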 The set was probably picked from earlier hits. The list is a sample of the results. Non-standard residues stand in square brackets, D forms with d. Residues, ends and D or L forms follow the SMILES beside them. ξ: configuration not given here. ξM = CSCCC(N)C(=O)O

Each compound was assayed against Carboxy-terminal domain RNA polymerase II polypeptide A small phosphatase 1 (Homo sapiens) (UniProt Q9GZU7) (assay: Scp-1 phosphatase inhibitors, retest, confirmation, biochemical, colorimetric, single concentration (AID 540281;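 note: plate controls were DMSO with enzyme for no effect and buffer wells lacking enzyme for full effect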)). Details: recombinant SCP-1 catalytic domain, phosphate release, malachite green absorbance; at 20 µM; hits give high values.
Sequence of Carboxy-terminal domain RNA polymerase II polypeptide A small phosphatase 1 (Homo sapiens) (Q9GZU7 76-261 limits assumed): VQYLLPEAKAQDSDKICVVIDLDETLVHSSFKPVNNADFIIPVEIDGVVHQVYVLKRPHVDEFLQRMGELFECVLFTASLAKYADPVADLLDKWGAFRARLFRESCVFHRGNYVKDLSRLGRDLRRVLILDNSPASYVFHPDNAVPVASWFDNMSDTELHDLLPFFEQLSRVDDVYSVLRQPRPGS
Outline: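 Assay system: SCP-1 catalytic fragment (residues 76-261). Schedule: 45 min enzyme reaction at room temperature. Medium: Tris acetate pH 5.5 buffer with Mg2+ and detergent. Compound: one dose, 20 µM final, 1.0% DMSO. Reagent: Phospho-17-mer peptide substrate. Detection: absorbance at 630 nm, free phosphate colorimetry.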
With `COc1ccc(Cl)cc1C=CC=NNC(=O)c1ccncc1` the inhibition was 38.5% (active). With `CS(=O)(=O)C1=NN2C(=N)/C(=C\c3ccc(OCCOc4ccccc4)cc3)C(=O)N=C2S1` the inhibition was 72% (active). With `CC(=O)Nc1ccc(N2C(=O)CCC2=O)cc1C` the inhibition was -5.6% (inactive). `COC(=O)c1ccccc1NC(=O)C1(S(=O)(=O)c2ccc(Cl)cc2)CC1` was tested, and the inhibition was -25% (inactive). With `O=C(Cn1nnc(-c2ccc3c(c2)OCO3)n1)NCc1ccco1` the inhibition was 30.9% (active). With `COc1cc(/C=C/C2=CC(C)(C)NC(=S)N2)cc(OC)c1OC` the inhibition was -11.8% (inactive). With `O=c1[nH]n(-c2ccc([N+](=O)[O-])cc2)c(=O)c2ccccc12` the inhibition was 46.7% (active). `Cc1ccc(SCC(=O)NC(=O)NCc2ccco2)c(C)c1` was tested, and the inhibition was 73.6% (active). In the case of `COc1ccc(NC(=O)N(C)C[C@H]2Oc3ccc(NC(=O)C4CC4)cc3C(=O)N([C@H](C)CO)C[C@@H]2C)cc1`, the inhibition is reported as 2.35% (inactive). With `Cc1ccc(/C=C/C(=O)Nc2ccc([N+](=O)[O-])c(NC(=O)/C=C/c3ccc(C)o3)c2)o1` the inhibition was 66.7% (active). `CCOc1ccc2nc(N(CCCN(C)C)C(=O)c3ccc(C(=O)c4ccccc4)cc3)sc2c1` was tested, and the inhibition was -4.94% (inactive). `Cc1cc(/C=C2\SC(=O)N(C)C2=O)c(C)n1-c1cccc(C(=O)O)c1` was tested, and the inhibition was 38.7% (active). For `O=c1c2cc(-c3ccccc3)sc2nc2n1N=C(c1cccs1)CS2`, the inhibition was 38.4% (active). `O=C(CN1CCN(S(=O)(=O)/C=C/c2ccccc2)CC1)NC(=O)NCc1ccco1` was tested, and the inhibition was 10.9% (inactive). In the case of `O=C(CCNC(=O)c1ccccc1)NN=Cc1ccc(Br)o1`, the inhibition is reported as 45% (active). For `COc1ccc(/C=C/C(=O)OCC(=O)NC2CCCCCC2)cc1OC`, the inhibition was 45.2% (active). For `COCCCn1c(Cc2csc(Nc3cccc(Cl)c3)n2)nnc1SCC(=O)OC1CCCCC1`, the inhibition was 59.1% (active). With `COc1ccc(NC(=O)CN(C)C(=O)/C=C/c2cn(Cc3ccccc3)nc2-c2cccnc2)cc1` the inhibition was 84.6% (active). In the case of `Cc1ccc(CCNC(=O)c2ccc3nc4ccccc4c(=O)n3c2)cc1`, the inhibition is reported as 41.5% (active). `CCOC(=O)C1=C(C)c2ccccc2OC1(C)C(=O)OCC` (stereo not drawn) was tested, and the inhibition was 39.1% (active). With `NC(=O)NC(=O)CSc1nc2cc([N+](=O)[O-])ccc2n1-c1cccc(C(F)(F)F)c1` the inhibition was -1.8% (inactive). In the case of `COC(=O)CNC(=O)C(CCSC)NC(C)=O` (stereo not drawn) (Ac-[ξM]-Gly-OMe), the inhibition is reported as -12.9% (inactive). `O=C(COC(=O)/C=C/c1ccc(Br)o1)Nc1cccc(S(=O)(=O)N2CCOCC2)c1` was tested, and the inhibition was 16.4% (inactive). `COc1ccc(OCC(=O)NNC(=O)c2ccc(-c3ccccc3)cc2)cc1` was tested, and the inhibition was 67.5% (active). For `CC(NC(=O)CC1SC(N)=NC1=O)c1ccccc1` (stereo not drawn), the inhibition was -28.8% (inactive). In the case of `O=C1NN(c2ccccc2)C(=O)/C1=C/c1ccc(-c2cccc(C(=O)O)c2)o1`, the inhibition is reported as 72.6% (active). With `COc1ccc(S(=O)(=O)c2c[nH]c(=S)[nH]c2=O)cc1Cl` the inhibition was 40.6% (active). With `Cc1ccc(Cc2nnc(SCC(=O)Nc3ccc(C)cc3C)[nH]c2=O)cc1` the inhibition was 39.7% (active).
